This note sets out measurements from PubChem BioAssay AID2445 (The Scripps Research Institute Molecular Screening Center, 2010).

Hit rate of the full screen: of about 320,000 compounds, about 200 (0.062%) were called active. The full list was thinned out, with actives kept by preference. Unmarked numbers belong to inactive results.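 The calls were made as follows: active = activation above that plate's cutoff, the mean activation of tested compounds plus 3 SD (cut at about 6.6% in these data, passing the limit was not always enough); inactive = the rest.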

Sequence of Oxytocin receptor (Homo sapiens) (P30559 whole entry, looked up): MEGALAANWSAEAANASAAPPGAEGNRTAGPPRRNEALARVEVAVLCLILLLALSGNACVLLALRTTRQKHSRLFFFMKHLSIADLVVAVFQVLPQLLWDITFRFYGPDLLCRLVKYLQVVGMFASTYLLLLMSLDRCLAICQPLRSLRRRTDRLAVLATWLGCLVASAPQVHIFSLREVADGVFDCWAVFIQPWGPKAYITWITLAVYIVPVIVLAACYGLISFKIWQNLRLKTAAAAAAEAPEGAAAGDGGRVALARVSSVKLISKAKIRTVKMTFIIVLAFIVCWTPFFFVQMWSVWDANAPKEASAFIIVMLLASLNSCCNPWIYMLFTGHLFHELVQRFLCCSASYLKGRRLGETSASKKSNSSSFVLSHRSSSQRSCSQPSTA

The experiment deals with Oxytocin receptor (Homo sapiens) (UniProt P30559). The experiment can be described thus: enhancers of oxytocin-evoked OXTR calcium signal – fluorescence, CHO-OTR cells, Fluo-8 calcium, primary screen (AID 2445).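 Also: 100% uses oxytocin at 75 nM as the full agonist control.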 Conditions: Fluo-8 calcium fluorescence, potentiator mode, at 3 µM, stronger effect = higher value, 0% = oxytocin EC15, 100% = EC100. In outline:
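Material: CHO-OTR cells, human receptor; compound dosing: single dose, 3.0 µM nominal final compound concentration; schedule: 6 min compound pre-incubation at room temperature, 100 s kinetic read; measured by: kinetic Fluo-8 calcium fluorescence; read-out basis: % activation vs EC15 and EC100 oxytocin; controls: EC15 oxytocin alone as 0%, 75 nM oxytocin as 100%; replicates: singlicate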
On to `O=C(COC(=O)Cn1cnc2ccccc21)Nc1cccc2c1C(=O)c1ccccc1C2=O`, for which the activation was -2.58%.
The value for `CC(C)N1C(=S)SC(C)(C)C1n1oc(=O)n(-c2ccc(Cl)c(Cl)c2)c1=O` (configuration not stated) was -15.1%; that for `CCc1cc2c(SCC(=O)Nc3ncc(Cl)c(C)c3Cl)ncnc2s1` was -3.54%; that for `CC(C)Oc1ccccc1C(=O)NC(CO)C(=O)O` (configuration not stated) was 7%.
The value for `OC(COc1ccc(F)cc1Cl)CN1CCc2ccccc2C1` (configuration not stated) was -6.27%; that for `CCN(CC(=O)NCc1cccs1)C(=O)c1cccc(S(=O)(=O)Nc2ccccc2OC)c1` was -5.42%.
The value for `O=C(COc1cc(Cl)c(Cl)cc1Cl)NC(=O)NC1CCCC1` was 2.91%.
As for `CSc1cccc(NC(=O)CSc2ccccc2)c1`, the activation is -15.7%.
The value for `OCCN1CCOCCOCCN(CCO)CCN(CCO)CC1` was -14%.
The result for `COC(=O)CSc1snnc1-c1ccc(Cl)c(Cl)c1` reads -15.7%.
The value for `Cc1ccc(S(=O)(=O)NCC2CCC(C(=O)N3CCOCC3)CC2)cc1` (configuration not stated) was -11.8%; that for `[O-][n+]1ccc(OCc2ccccc2)cc1` was -0.76%.
Take `CCc1ccnc(NS(=O)(=O)c2ccc3c(c2)OCCO3)c1`: the activation is -3.79%.
Consider `COc1cc(S(=O)(=O)N2CCN(C(=O)C3CC3)CC2)ccc1NC(C)=O`, for which the activation was 5.54%.
The value for `Cc1nc(-c2ccc(F)cc2)c(CC(=O)N2CCN(S(=O)(=O)c3ccc(F)cc3)CC2)s1` was -7.74%.
The result for `COc1ccc(NC(=O)CC(NC(C)c2ccccc2)C(=O)O)cc1` (configuration not stated) reads 1.93%.
The result for `CCOc1ccccc1Nc1nnc(SCC(=O)NCC2CCCO2)s1` (configuration not stated) reads 0.07%; that for `CCC(C)[C@H](NC(=O)N1c2ccccc2NC(=O)[C@@H]1C(C)C)C(=O)N[C@@H](Cc1ccccc1)C(=O)O` (some centres not stated), -4.93%.
For the molecule `O=C(O)c1ccc2c(=O)n3c(nc2c1)/C(=C/c1ccc(OC(F)F)cc1OC(F)F)CC3`, the activation is 1.58%.
The value for `CCCOc1ccccc1C1CC(=O)Nc2cc3c(cc21)OCO3` (configuration not stated) was -15.5%; that for `CC(C)=CCc1c(O)c(CC=C(C)C)c2occ(-c3ccc(O)cc3)c(=O)c2c1O` was -5.45%.
The value for `NC1=NN(c2cccc(C(=O)O)c2)C(=O)C1` was -3.83%.
The value for `COc1cc(OC)c(C(=O)OC(C)C(=O)Nc2cc(C(F)(F)F)ccc2Cl)cc1OC` (configuration not stated) was -8.37%.
Take `CCCCn1c(N)c(N(CC(C)C)C(=O)CSc2ccc([N+](=O)[O-])cc2)c(=O)[nH]c1=O`: the activation was 1.02%.
The value for `O=C(Nn1cc(C(=O)N2CCN(c3ccccc3F)CC2)c2ccccc2c1=O)c1cnccn1` was -16.9%; that for `CCOc1ccccc1NC(=O)CCc1nnc2ccc(NCc3ccco3)nn12` was 0.12%.
Take `Nc1ccc(SCCN2C(=O)c3ccccc3C2=O)cc1`: the activation is -2.44%.
The value for `Cc1cc(C(=O)OCC(=O)Nc2ccccc2Cl)c(C)o1` was 1.55%.
The result for `Cc1ccc(CNC(=O)CCN2C(=O)[C@@H]3Cc4ccccc4CN3C2=O)cc1` reads -7.86%; that for `CC(OC(=O)c1c(F)cccc1F)C(=O)NCCC1=CCCCC1` (configuration not stated), -1.25%.
The value for `COc1ccc2c(c1)CC[C@@H]1[C@@H]2CC[C@]2(C)C(=O)CC[C@@H]12` was -6.25%.
On to `Cc1ccc(NC(=O)COc2coc(CN3CCc4ccccc4C3)cc2=O)cc1Cl`, for which the activation is -8.11%.
The value for `Cc1ccc(Cl)cc1NC(=O)CN1CCN(S(=O)(=O)N2CCOCC2)CC1` was -9.03%; that for `CC1CCC2CCCCC2N1C(=O)c1cc([N+](=O)[O-])cc([N+](=O)[O-])c1` (configuration not stated) was -6.56%; that for `CC(C)(CNC(=O)CNC(=O)C1CCCCC1)N1CCOCC1` was -6.61%.
Consider `CN(Cc1ccccc1Cl)C(=O)C1CCC(=O)N(CCc2cccc(F)c2)C1` (configuration not stated), for which the activation is 5.76%.
The value for `COc1cc2c(cc1OC)C(c1ccc(C)o1)CC(=O)N2` (configuration not stated) was 6.71% (active); that for `O=C(NCCc1ccccn1)c1cc(C(=O)C2CCCCC2)c[nH]1` was -8.37%.
The value for `O=C(CCc1nnc2ccc(NCc3ccccc3Cl)nn12)NCC1CCN(C2CCCC2)C1` (configuration not stated) was -8.06%; that for `COc1ccc2[nH]c(=O)c(CN(Cc3cccnc3)S(=O)(=O)c3ccccc3F)cc2c1` was -13.1%.
The result for `Nc1cc(OC(=O)c2ccccc2Br)nn1S(=O)(=O)c1ccccc1` reads -18.3%; that for `COc1cc2c(cc1OC)C(=O)NCC(C)(C)O2`, 0.49%; that for `COc1cccc(N2CCN(c3ccc4nnc(CCC(=O)N5CCN(C)CC5)n4n3)CC2)c1`, -0.01%.
For `O=C(OCCN1C(=O)c2ccccc2C1=O)[C@@H]1CC(O)CN1S(=O)(=O)c1ccccc1[N+](=O)[O-]` (some centres not stated), the activation was -5.05%.
The value for `CCOC(=O)[C@H]1[C@H]2COc3cc(OC)ccc3[C@@H]2N2C(=O)N(c3ccc(Br)cc3)C(=O)[C@@]12C` was -10.7%; that for `O=C(Oc1ccc(-c2nnco2)cc1)c1ccc(F)c(S(=O)(=O)N2CCOCC2)c1` was -5.86%.
Turning to `COc1ccc(NC(=O)CCNS(=O)(=O)c2ccc3c(c2)c(=O)n(C)c(=O)n3C)cc1OC`, the activation was -4.46%.
The result for `O=C1/C(=C/c2ccc3c(c2)OCO3)Oc2cc(OCC(=O)N3CC(O)C[C@H]3C(=O)O)ccc21` (some centres not stated) reads -2.05%; that for `Cc1ccsc1CNn1cnnc1SCc1ccccc1F`, -4.45%; that for `CN1CCN(c2ccc(CNS(=O)(=O)c3cccc(F)c3)cc2)CC1`, -0.68%.
The value for `Cc1ccc(OCC(O)CN2CCN(CC(O)COc3ccc(C)cc3Cl)CC2)c(Cl)c1` (configuration not stated) was 12.6% (active); that for `Cc1ccc(S(=O)(=O)NC2(C(F)(F)F)NC(=O)N(CCc3ccccc3)C2=O)cc1` (configuration not stated) was -18.6%.
Regarding `CCOC(=O)c1ccccc1NC(=O)c1c(N)n(C)c(=O)[nH]c1=O`, the activation is -5.38%.
The value for `COC(=O)C1CCN(C(=O)COC(=O)c2cc(S(=O)(=O)N3CCOCC3)ccc2C)CC1` was -5.03%; that for `c1ccc2c(-c3nn4nnnc4c4ccccc34)cccc2c1` was -11%; that for `O=C(Nc1ccccc1C(=O)N1CCOCC1)c1ccc(Cl)cc1` was -4.35%.
The value for `O=C1CCCc2nn(-c3ccccc3)nc21` was -20.3%; that for `O=C(NCc1ccc(Cl)cc1)C(=O)NCC1CCCN1S(=O)(=O)c1cccs1` (configuration not stated) was -5.47%.
The result for `COc1ccc(CCNC(=O)CCc2cn(C)c3ccccc23)c(OC)c1` reads -6.44%.
For the molecule `Cc1c(-c2nn(C)c(=O)c3ccccc23)oc2ccc(F)cc2c1=O`, the activation was -8.96%.
Take `COc1ccc(-c2nc3cnccn3c2NC2CCCCC2)cc1-c1cccc(Cl)c1`: the activation is -2.33%.
The value for `CC1(C)CC(=O)CC2(C1)NCC(c1ccccc1Cl)c1c2[nH]c2ccccc12` (configuration not stated) was -23.6%.
The value for `O=S1(=O)CCOC[C@H](CC2CCCCC2)N1Cc1ccc(F)cc1` was 0.09%.
Turning to `Cc1ccc(S(=O)(=O)N(CCCN(C)C)Cc2ccc3c(c2)OCO3)cc1`, the activation is -1.86%.
The value for `O=C(C1CCN(C2CCN(Cc3cccc4c3OCO4)CC2)CC1)N1CCOCC1` was -0.07%.
The result for `Cc1ccc(CS(=O)(=O)CCC(=O)NC2CC2)cc1` reads 0.82%.
The value for `CCCCCCNS(=O)(=O)c1ccccc1Br` was -3.1%; that for `CCOc1ccc(CNC(=O)CCC(=O)N2CCSc3ccccc32)cc1` was -5.95%; that for `CCCCCCCCCCCCN1[C@@H](CC(C)=O)c2cc(F)cc(F)c2S1(=O)=O` was 9.85%.
In the case of `Cc1nc(CNS(=O)(=O)c2ccc(Oc3ccccc3)cc2)cs1`, the activation is -14.3%.
As for `Cc1ccc2nc(NC(=O)C3CSC4(C)CCC(=O)N34)sc2c1` (configuration not stated), the activation is -1.9%.
The value for `COCCn1c(CN(Cc2ccccc2)Cc2ccccc2)nc2c1c(=O)n(C)c(=O)n2C` was 6.98% (active).
The result for `Cc1ccc(OCc2nnc(SC3CCc4ccccc4C3=O)n2C)cc1` (configuration not stated) reads -7.17%.
The result for `Cc1nc(NCc2ccccc2)c(C(N)=O)c2c1COC(C)(C)C2` reads -7.89%; that for `Cc1cccc2c1-c1sc(C(=O)NCCCN3CCc4ccccc4C3)cc1CO2`, -6.4%.
In the case of `CC(C)N(Cc1ccccc1)C(=O)COC(=O)c1cnccn1`, the activation is -12.7%.
The value for `Cc1noc(C)c1NC(=O)Nc1ccc2c(c1)C(=O)N([C@H](C)CO)C[C@H](C)[C@@H](CN(C)C(=O)Nc1ccccc1)O2` was -1.66%; that for `O=P(O)(CP(=O)(c1ccccc1)c1ccccc1)c1ccccc1` was -9.44%; that for `COC(=O)C1(C)CC1(c1ccccc1)c1ccccc1` (configuration not stated) was -14.7%.
The result for `CCCCCCSc1ccc(-c2nc3ccc(Cl)cn3c2NCc2ccccc2)cc1` reads -4.96%; that for `O=C(CNC(=O)c1ccc2ccccc2c1)Nc1ncccc1O`, 1.14%; that for `Cc1ccc(CNC(=O)C2CCCN2S(=O)(=O)c2ccc3c(c2)C(C)(C)C(=O)N3C)cc1` (configuration not stated), -1.94%.
The result for `O=S(=O)(NCCOc1cccc2cccnc12)c1ccc(F)cc1` reads -8.04%; that for `CS(=O)(=O)Nc1ccccc1C(=O)OCC(=O)NC1CC1`, -5.14%; that for `COc1ccc(Cl)cc1NC(=O)CN(C)C(=O)CCCc1c[nH]c2ccccc12`, -8.97%.
For the molecule `Brc1ccc(-c2n(-c3ccccn3)c3ccccc3[n+]2-c2ccccn2)cc1`, the activation is -4.84%.
On to `COc1ccc(SCc2noc(C(=O)NCC3CCCO3)c2C(=O)O)cc1` (configuration not stated), for which the activation is 3.88%.
